Columns and labels:
[1] = Concentration required for growth inhibition of taxol resistant human lymphoblastic leukemic cell line (CCRF-CEM/taxol) was determined; assay type: functional, cell-based
Procedure, shortened: (§1)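 Drug-resistant human lymphoblastic leukemia sublines (vinblastine-resistant CCRF-CEM/VBL; taxol-resistant CCRF-CEM/taxol). Growth inhibition measured by XTT assay after 72 h incubation, reported as IC50.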

HCT-116 = assay: Concentration required for growth inhibition of human HCT116 colon tumor cell line […] was determined; assay type: functional, cell-based
A549 = assay: Concentration required for growth inhibition of […] was determined; assay type: functional, cell-based; settings: Homo sapiens
CCRF-CEM = assay: Concentration required for growth inhibition of human lymphoblastic leukemic cell line (CCRF-CEM) was determined; assay type: functional, cell-based
Procedure, shortened: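 Leukemic CCRF-CEM cells and their vinblastine-resistant (CCRF-CEM/VBL) and taxol-resistant (CCRF-CEM/taxol) sublines were incubated for 72 h. Growth inhibition was read by XTT assay and expressed as IC50. For the resistant sublines, fold resistance was calculated relative to the parent CCRF-CEM IC50.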

Mus musculus [2] = assay: Average change in body weight of mice bearing human mammary carcinoma (MX-1) xenograft on 14th day of administration (dose = 1-2 mg/kg); assay type: functional
Procedure, shortened: (§2)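 Nude mice (n = 3) bearing human MX-1 mammary carcinoma xenografts (Day 0). Intravenous treatment started on D11, when tumors were 80–120 mm3, at 1–2 mg/kg on a Q3D × 7 schedule. Body weight was taken as total body weight minus tumor weight. Animals with excessive tumor burden (>3500 mm3) were sacrificed.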

Mus musculus [3] = assay: Average change in body weight of mice bearing human mammary carcinoma (MX-1) xenograft on 17th day of administration (dose = 1-2 mg/kg); assay type: functional; procedure, shortened: as §2
Mus musculus [4] = assay: Average change in body weight of mice bearing human mammary carcinoma (MX-1) xenograft on 20th day of administration (dose = 1-2 mg/kg); assay type: functional; procedure, shortened: as §2
Mus musculus [5] = assay: Average change in body weight of mice bearing human mammary carcinoma (MX-1) xenograft on 23th day of administration (dose = 1-2 mg/kg); assay type: functional; procedure, shortened: as §2
Mus musculus [6] = assay: Average change in body weight of mice bearing human mammary carcinoma (MX-1) xenograft on 26th day of administration (dose = 1-2 mg/kg); assay type: functional; procedure, shortened: as §2
[7] = Average tumor size of human mammary carcinoma (MX-1) xenograft in mice on 17th day of administration (dose = 1-2 mg/kg); assay type: organism-based; settings: mouse, in vivo
Procedure, shortened: (§3)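 Human MX-1 breast carcinoma xenografts in nude mice (n = 3) with tumors established on Day 0. Dosing was iv, 1–2 mg/kg Q3D × 7, beginning D11 at tumor size 80–120 mm3. Tumor size was tracked in mm3, and mice were sacrificed when tumors exceeded 3500 mm3.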

[8] = Average tumor size of human mammary carcinoma (MX-1) xenograft in mice on 20th day of administration (dose = 1-2 mg/kg); assay type: organism-based; settings: mouse, in vivo; procedure, shortened: as §3
[9] = Average tumor size of human mammary carcinoma (MX-1) xenograft in mice on 23th day of administration (dose = 1-2 mg/kg); assay type: organism-based; settings: mouse, in vivo; procedure, shortened: as §3
[10] = Concentration required for growth inhibition of vinblastine resistant human lymphoblastic leukemic cell line (CCRF-CEM/VBL) was determined; assay type: functional, cell-based; procedure, shortened: as §1

Structure (SMILES) | IC50 [1] | IC50 (HCT-116) | IC50 (A549) | IC50 (CCRF-CEM) | IC50 [10] | other results
OCc1cc(Nc2c3ccccc3nc3ccccc23)cc(OCCN(CCCl)CCCl)c1 | 0.03 µM | 0.0055 µM | 0.0056 µM | 0.007 µM | 0.0075 µM | Weight (Mus musculus [2]): 1.2 g; Weight (Mus musculus [3]): -1.4 g; Weight (Mus musculus [4]): -3 g; Weight (Mus musculus [5]): -3 g; Weight (Mus musculus [6]): -3.9 g; T/C [7]: 0.37; T/C [8]: 0.17; T/C [9]: 0.14
ClCCN(CCCl)CCOc1cccc(Nc2c3ccccc3nc3ccccc23)c1 |  |  |  | 0.09 µM |  | 
ClCCN(CCCl)CCOc1ccc(Nc2c3ccccc3nc3ccccc23)cc1 | 0.06 µM |  |  | 0.02 µM | 0.06 µM | 
Cc1cccc2c(Nc3ccc(OCCN(CCCl)CCCl)cc3)c3cccc(C(=O)NCCN(C)C)c3nc12 |  |  |  | 0.77 µM |  | 
Nc1cc(CO)cc(Nc2c3ccccc3nc3ccccc23)c1 | 0.6 µM |  | 0.047 µM | 0.75 µM | 1.6 µM | 
Cc1cccc2c(Nc3cccc(OCCN(CCCl)CCCl)c3)c3cccc(C(=O)NCCN(C)C)c3nc12 |  |  |  | 0.003 µM |  | 
CC(=O)O[C@H]1C(=O)[C@@]2(C)[C@H]([C@H](OC(=O)c3ccccc3)[C@]3(O)C[C@H](OC(=O)[C@H](O)[C@@H](NC(=O)c4ccccc4)c4ccccc4)C(C)=C1C3(C)C)[C@]1(OC(C)=O)CO[C@@H]1C[C@@H]2O [PACLITAXEL] | 0.14 µM | 0.0026 µM | 0.0029 µM | 0.0015 µM | 1.62 µM | 
CC[C@]1(O)C[C@@H]2CN(CCc3c([nH]c4ccccc34)[C@@](C(=O)OC)(c3cc4c(cc3OC)N(C)[C@H]3[C@@](O)(C(=O)OC)[C@H](OC(C)=O)[C@]5(CC)C=CCN6CC[C@]43[C@@H]65)C2)C1 [VINBLASTINE] | 0.029 µM | 0.0087 µM | 0.0099 µM | 0.0012 µM | 0.54 µM | 

Reference: ChEMBL document CHEMBL1137839, “Potent antitumor N-mustard derivatives of 9-anilinoacridine, synthesis and antitumor evaluation” (Bioorg Med Chem Lett, 2004)
